High-throughput results: PubChem, several laboratories
The list is not random: actives were taken first. Their share in the collection is about 3.3%.
Arrestin-AP2 inh: inhibitors of beta-arrestin/AP2 binding, primary screen, biochemical, GPCR trafficking, flow cytometry; beta-arrestin 1 C-terminal peptide binding to AP2 beta2-adaptin appendage (human); FITC-arrestin peptide / GST-AP2 beads; AP2 beta2 appendage carries R879A mutation; inhibition, % at 10 µM; hit rate 0.31% among 340,000; AID 504490, 2011;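 active means inhibition above a set limit, near 3 SD of compounds lacking own fluorescence, cut at about 54% in these data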
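System: GST-AP2 R879A glutathione beads. Medium: PBS with 0.05% Tween 20 and 0.1% BSA. Also added: FITC-arrestin peptide, 50 nM. Incubation: 12 min plus 1 h, RT. Measured by: high-throughput flow cytometry of beads, ex 488, em 535 nm. Evaluation: percent drop in bead-associated FITC signal.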
Myeloid diff MLP: induction of myeloid progenitor differentiation, primary screen, cell-based, flow cytometry, MLPCN library | hit rate 1% among 360,000 | ER-HoxA9 myeloid progenitors, lysozyme-GFP differentiation | calls only at 10 µM;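 active means normalized GFP-positive differentiation at or above the plate's own cutoff, the solvent-only control mean plus 3 SD; inconclusive means no clear call, values can overlap the other calls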;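 further: cells exposed to compound for four days before flow analysis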
Granule exo inh: LAMP-1 surface exposure blockers, TALL-104 cells – cell-based, flow cytometry, MLPCN library, primary screen; TALL-104 LAMP-1 surface exposure; cells stimulated with thapsigargin and PMA; inhibition, % at 10 µM; hit rate 0.66% among 360,000; AID 651702, 2012;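 active means inhibition above about 55%, limit read from the data; inconclusive means no clear call, values can overlap the other calls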
NRP1-CendR mod: modulators of CendR peptide binding to NRP-1, primary screen, biochemical, fluorescence polarization, uHTS; inhibition, % at 25 µM; FAM-RPARPAR peptide binding to NRP-1; Neuropilin-1 (Homo sapiens), O14786; AID 602438, 2012; hit rate 0.85% among 360,000;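 active means inhibition or corrected inhibition above about 18%, plus a signal ratio from 0.5 to 1.5, limit read from the data, passing the limit was not always enough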
ATG4B inh: ATG4B protease inhibitors, primary screen, biochemical, fluorescence, uHTS. AID 504462, 2011. hit rate 0.51% among 340,000. inhibition, % at 8.33 µM. ATG4B cleavage of LC3-PLA2, NBD-HPC fluorescence, 1 h. Cysteine protease ATG4B (Homo sapiens), Q9Y4P1; in the data active means inhibition above about 40%
Target sequence (Q9Y4P1 whole entry, looked up): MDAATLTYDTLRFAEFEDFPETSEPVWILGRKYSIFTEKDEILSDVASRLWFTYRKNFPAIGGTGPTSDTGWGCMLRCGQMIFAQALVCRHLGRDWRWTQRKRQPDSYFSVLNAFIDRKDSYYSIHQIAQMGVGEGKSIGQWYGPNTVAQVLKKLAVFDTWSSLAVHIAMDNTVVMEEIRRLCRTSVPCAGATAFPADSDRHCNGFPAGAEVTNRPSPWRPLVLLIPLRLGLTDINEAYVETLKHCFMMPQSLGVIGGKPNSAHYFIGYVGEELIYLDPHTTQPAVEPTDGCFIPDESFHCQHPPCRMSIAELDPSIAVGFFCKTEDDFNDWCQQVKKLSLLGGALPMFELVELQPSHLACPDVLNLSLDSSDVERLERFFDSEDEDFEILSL
ABCB6 inh MLPCN: ABCB6 transporter inhibitors, primary screen, K562-ABCB6 cells, flow cytometry, MLPCN library. ATP-binding cassette sub-family B member 6 (Homo sapiens), Q9NP58. fluorescence ratio to DMSO, % at 10 µM. AID 602162, 2011. hit rate 0.19% among 360,000. K562-ABCB6 porphyrin accumulation, 1 h; active compounds read low;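 active means fluorescence ratio to DMSO below 75%, the collection mean minus 3 SD; inconclusive means too few cells collected in the well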;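 further: signal is porphyrin accumulated inside mitochondria; lower ratio means ABCB6 inhibition with less porphyrin fluorescence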
Myeloid diff CP1: inducers of myeloid progenitor differentiation, confirmation, cell-based, GFP/Mac1 flow cytometry, cherry pick 01. shares compounds with Myeloid diff MLP. hit rate 2% among 2,300. ER-HoxA9 myeloid progenitors, GFP/Mac1 double-positive flow. AID 651706, 2012. calls only;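 active means share of green or green-and-red cells above 9 and 9% in run 1 or 4 and 3% in run 2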
GFP autofluor: compound fluorescence in myeloid differentiation counter-screen. ER-HoxA9 myeloid progenitors, no estrogen, GFP autofluorescence flow cytometry; vehicle wells 0%, positive control 100%. hit rate 7.4% among 2,300. shares compounds with Myeloid diff MLP. fluorescence response, % (concentration not given with the values);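 active means over 5% cells positive for green fluorescent reporter, or over 2% positive for both it and APC stain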
Large screens that a line does not name were inactive (follow-up assays come after a bar, where shown).

COc1ccc(CCn2c(C)cc(C(=O)CN3C(=O)C(=O)N(Cc4ccco4)C3=O)c2C)cc1	Myeloid diff MLP active | Myeloid diff CP1 inactive | GFP autofluor inactive
O=C1S/C(=C/c2ccc(N3CCOCC3)o2)C(=O)N1Cc1ccc(F)cc1	Granule exo inh 78 | Myeloid diff CP1 inactive | GFP autofluor 31
CCOC(=O)c1oc2ccc(CNC3CCCCC3)c(Cl)c2c1C	Myeloid diff MLP active | Myeloid diff CP1 inactive | GFP autofluor inactive
COCCCNC(=O)c1ccc(Cn2c(=O)c3ccccc3n(Cc3ccccc3C#N)c2=O)cc1	Myeloid diff MLP active | Myeloid diff CP1 inactive | GFP autofluor inactive
COc1ccc(C(=O)Nc2nc(-c3ccc([N+](=O)[O-])cc3)c(-c3ccc(OC)cc3)s2)cc1	none
C=CCn1c(-c2ccc(N)cc2)nc2ccccc21	none
C=CC[n+]1cccc(-c2cc3ccc(C)cc3[nH]2)c1	none | Myeloid diff CP1 inactive | GFP autofluor inactive
C[C@@H]1CN([C@H](C)CO)C(=O)c2cc(C#CC3CCCCC3)cnc2O[C@H]1CN(C)Cc1cccnc1	none (no result: Arrestin-AP2 inh, ATG4B inh) | Myeloid diff CP1 inactive | GFP autofluor inactive
Cn1c(SCc2ccccn2)nnc1-c1cnccn1	none
CCc1c(-c2ccccc2)ncn1Cc1cccc(-c2ccccc2)c1	none (no result: Arrestin-AP2 inh, ATG4B inh, ABCB6 inh MLPCN)
Cc1cc(O)ccc1NS(=O)(=O)c1ccc2c3c(cccc13)C(=O)N2	none
Cc1ccc2cc(C)c(SCC(=O)NCC3CCCO3)nc2c1 (centres undefined)	none
Cc1ccc(S(=O)(=O)CCSc2n[nH]c(=O)n2-c2ccccc2)cc1	none | Myeloid diff CP1 inactive | GFP autofluor inactive
N#CC1=C(N)Oc2n[nH]c(-c3ccccn3)c2C1c1c(F)cccc1Cl (centres undefined)	none | Myeloid diff CP1 inactive | GFP autofluor inactive
CN(C)c1ccc(/C=N/N=C2/NC(=O)/C(=C/c3ccc([N+](=O)[O-])cc3)S2)cc1	Myeloid diff MLP active | Myeloid diff CP1 inactive | GFP autofluor 95.1
CC1(C(=O)NS(=O)(=O)c2ccc3ccccc3c2)CCN1C(=O)CC1CCCCC1 (centres undefined)	none (no result: Arrestin-AP2 inh, ATG4B inh)
CCc1nc2ccc(C(=O)Nc3cc(-c4ccccc4)ccc3OC)cn2c1N(C)Cc1nccs1	Myeloid diff MLP active (no result: Arrestin-AP2 inh, ATG4B inh) | Myeloid diff CP1 inactive | GFP autofluor inactive
COc1ccc(CC(=O)NN2C(=O)c3ccccc3C2=O)cc1	Myeloid diff MLP active | Myeloid diff CP1 inactive | GFP autofluor inactive
CC(=O)NCCc1c[nH]c2ccc(O)cc12	none
Cn1c(=O)c2[nH]c(C3CC4CCC3C4)nc2n(C)c1=O (centres undefined)	none
Cc1cccc(Nc2nccc(N(C)C)c2C#N)c1	none
Nc1ccc(C(=O)OCC(=O)N2c3ccccc3Sc3ccccc32)cc1[N+](=O)[O-]	none
Cc1c(C(=O)NCc2ccc3c(c2)OCO3)sc(=O)n1Cc1cccc(F)c1	none (no result: Arrestin-AP2 inh, ATG4B inh)
CN(C)c1ccc(/C=N/N=C(N)N)cc1[N+](=O)[O-]	none
CCn1c(=NC(=O)CS(=O)(=O)c2ccc(C)cc2)sc2cccc(OC)c21	none | Myeloid diff CP1 inactive | GFP autofluor inactive
Cc1cccc(C)c1NC(=O)CN(C)C(C)C(=O)NCC(=O)Nc1ccc(F)c(F)c1F (centres undefined)	none
CCn1c(SCC(=O)N2CCN(c3ccc(F)cc3)CC2)nc2ccccc2c1=O	NRP1-CendR mod 29.0 | Myeloid diff CP1 inactive | GFP autofluor inactive
O=C(Nc1nccs1)C1CCCN(S(=O)(=O)c2cccc3cccnc23)C1 (centres undefined)	none | Myeloid diff CP1 inactive | GFP autofluor inactive
